Data on 19 molecules can be found in paper PMC7707623 (Journal of Medicinal Chemistry, 2020).

Where only a bound is given, the exact number is not on record here.

The test system of assay [1] is three independent murine SCLC (mSCLC) cell lines. The experiment in a line: Cytotoxicity against three murine SCLC cell lines. The note with it: Mus musculus, read-out: average EC50. Format: cell-based. In a few lines:
(§1)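 Murine SCLC cells were allowed to attach overnight, then given test compound as a 10-point log-dilution series. Viability was read by CellTiter-Glo luminescence at 72 h, with the reagent diluted 1:1 in PBS/1% Triton-X. Signals were normalized to DMSO-treated cells and IC50 values came from curve fitting (n = 2 technical replicates). Fold values are ratios of these IC50s.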

The next assay relates to yeast cells (Sec14). The note with it: through inhibition of Sec14; cited from earlier work.
The subject of assay [2] is human SCLC cell lines, H889, H2107, and H128. The experiment in a line: Dose response against human SCLC cell lines. The class given is cell-based.
In assay [3] the test system is murine SCLC cell line 319N1. The experiment in a line: Cytotoxicity assay. The class given is cell-based, mouse. In a few lines: as §1
Assay [4] relates to 319N1-M2KO resistant clones A–E. The experiment in a line: Cytotoxicity against sulfonamide 27-resistant clones. The note with it: for IC50 fold change, resistant clones versus parental: all five clones A–E. The class given is cell-based, mouse.
For assay [5], the target named is T1, p50 (β-tubulin) in 518T2 murine SCLC cells (Mus musculus, UniProt P99024). The class given is binding. The note with it: 50 nM to 50 μM, 1.5 h, Alexa Fluor 532 azide. In a few lines:
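518T2 cells were plated at 1 million per well in DMEM with 5% FBS. Next day the alkyne probe in DMSO was added at 50 nM to 50 μM for 1.5 h at 37 °C, 5% CO2. Cells were PBS-washed and lysed in 1% SDS buffer (50 mM HEPES pH 7.4, 10 mM KCl, 2 mM MgCl2, benzonase). Lysates were copper-clicked to 25 μM Alexa Fluor 532 azide, run on SDS-PAGE and imaged by in-gel fluorescence.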

The target in assay [6] is human recombinant β3 tubulin (Homo sapiens, UniProt Q13509). Put plainly: Microtubule dynamics assay, recombinant β3 tubulin. Format: biochemical. In a few lines:
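Human αβ-tubulin (TUBA1B with TUBB3, C-terminal His-tag removed by TEV) was expressed in Tni insect cells and purified by Ni-affinity and anion exchange. Compound was added at 1, 5 or 10 μM versus DMSO; kymograph growth rates were taken from 71–119 microtubules over two trials.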

The subject of another assay is bovine brain tubulin. Put plainly: Microtubule dynamics assay, brain tubulin. Format: biochemical.
The target of assay [7] is T1, p50 (β-tubulin) in 518T2 murine SCLC cells. The experiment in a line: Cell-based competition with alkyne probe 24. Format: binding. To be noted: probe 24 at 5 μM, pre-treatment with increasing concentrations.
The next assay has as its system 518T2 cells. Put plainly: Cell cycle analysis by flow cytometry. The note with it: 300 nM, 24 h. The class given is cell-based, mouse. (In general: In flow cytometry, cells or beads pass a laser one at a time.)
The next assay relates to 518T2-Tubb5^T238A cells. The experiment in a line: Dose response in Tubb5 T238A edited cells. The class given is cell-based, mouse. To be noted: 518T2-Tubb5^T238A versus 518T2.

Broadly, the EC50 is the midpoint of the concentration-response curve. For the molecule `O=C(c1ccc(Cl)c([N+](=O)[O-])c1)N1CCN(c2ccccc2)CC1` [Compound 1], in assay [1], the half-maximal effective concentration (EC50) came out at 3210 ± 600 nM. In addition, the “toxicity to yeast cells” value with yeast cells (Sec14) is reported as “toxic to yeast cells”. The “sensitivity of human SCLC cell lines” value in [2] is given as “exhibited sensitivity”. As to `O=C(c1ccc(Cl)c([N+](=O)[O-])c1)N1CCN(c2ccccc2Cl)CC1` [Compound 2, (4-Chloro-3-nitrophenyl)(4-(2-chlorophenyl)piperazin-1-yl)methanone], the “antiproliferative activity in words” value in assay [3] (319N1) was “slightly improved potency”. Turning to `COc1cccc(N2CCN(C(=O)c3ccc(Cl)c([N+](=O)[O-])c3)CC2)c1` [Compound 3, (4-Chloro-3-nitrophenyl)(4-(3-methoxyphenyl)piperazin-1-yl)methanone], in [3] (319N1), the “fold more potent than benzamide 1” value is ~3 fold. Consider `Cc1cccc(N2CCN(C(=O)c3ccc(Cl)c([N+](=O)[O-])c3)CC2)c1` [Compound 4, (4-Chloro-3-nitrophenyl)(4-(m-tolyl)piperazin-1-yl)methanone], for which, in assay [3] (319N1), the “fold more potent than benzamide 1” value was ~3 fold. `Cc1ccc(Cl)cc1N1CCN(C(=O)c2ccc(Cl)c([N+](=O)[O-])c2)CC1` [Compound 10, (4-(5-Chloro-2-methylphenyl)piperazin-1-yl)(4-chloro-3-nitrophenyl)methanone] yielded a concentration for a half-maximal effect (EC50) in assay [3] (Mus musculus, 319N1) of 182 nM. Also, in [4], the “IC50 fold change, resistant clones versus parental” value was > 2.5 fold.

As to `O=C(c1ccc(Cl)c([N+](=O)[O-])c1)N1CCN(c2ccccc2F)CC1` [Compound 12], the “fold less active than parent benzamide 1” value in assay [3] (319N1) came to 2 fold.

Turning to `Cc1ccc(Cl)cc1N1CCN(C(=O)c2ccc(F)c([N+](=O)[O-])c2)CC1` [Compound 20, (4-(5-Chloro-2-methylphenyl)piperazin-1-yl)(4-fluoro-3-nitrophenyl)methanone], the concentration giving a half-maximal response (EC50) in assay [3] (Mus musculus, 319N1) turned out to be 818 nM. Molecule `Cc1ccc(Cl)cc1N1CCN(C(=O)c2ccc(I)c([N+](=O)[O-])c2)CC1` [Compound 22, (4-(5-Chloro-2-methylphenyl)piperazin-1-yl)(4-iodo-3-nitrophenyl)methanone] had an EC50 in assay [3] (Mus musculus, 319N1) of 51 nM.

In turn, `Cc1ccc(Cl)cc1N1CCN(C(=O)c2ccc(OC(F)(F)F)c([N+](=O)[O-])c2)CC1` [Compound 23, (4-(5-Chloro-2-methylphenyl)piperazin-1-yl)(3-nitro-4-(trifluoromethoxy)phenyl)methan-one] gave an EC50 in assay [3] (Mus musculus, 319N1) of 20 nM. Turning to `C#CCOc1cccc(N2CCN(C(=O)c3ccc(Cl)c([N+](=O)[O-])c3)CC2)c1` [Compound 24, (4-Chloro-3-nitrophenyl)(4-(3-(prop-2-yn-1-yloxy)phenyl)piperazin-1-yl)methanone], the “covalent modification of 50 kDa protein (p50), in-gel fluorescence” value in assay [5] is given as “covalently modified”. In the case of `C#CCOc1cccc(N2CCN(C(=O)c3ccc(C)c([N+](=O)[O-])c3)CC2)c1` [Compound 25, (4-Methyl-3-nitrophenyl)(4-(3-(prop-2-yn-1-yloxy)phenyl)piperazin-1-yl)methanone], in assay [3] (319N1), the “fold less active compared to 24” value came out at 10 fold. Further, the “covalent modification of 50 kDa protein (p50), in-gel fluorescence” value in [5] was “not observed”. With `COc1cc(OC)cc(N2CCN(C(=O)c3ccc(C=O)c([N+](=O)[O-])c3)CC2)c1` [Compound 26, 4-(4-(3,5-Dimethoxyphenyl)piperazine-1-carbonyl)-2-nitrobenzaldehyde], the “effect on dynamics of β3 tubulin microtubules, in words” value in assay [6] (1, 5 and 10 μM) is given as “dose-dependently altered the dynamics”. Also, the EC50 in assay [3] (Mus musculus, 319N1) came out at 127 nM. For the same molecule, the “effect on growth of microtubules of bovine brain tubulin, in words” value in the assay on bovine brain tubulin (0.5 μM (SI Figure 5C)) was “potently reduced the growth”.

`COC(=O)c1c(C)oc2ccc(NS(=O)(=O)c3ccc(Cl)c([N+](=O)[O-])c3)cc12` [Compound 27]: the “competition with probe 24 for p50, in words” value in [7] is given as “displaced probe 24 from p50 in a dose-responsive manner”. Besides, the “IC50 fold change, resistant clones versus parental” value in assay [4] is given as > 2 fold. Consider `O=C(c1ccc(Cl)cc1)N1CCN(c2ccccc2)CC1` [Compound 28], for which the “antiproliferative activity in words” value in assay [3] (319N1) is given as “complete eradication of antiproliferative activity”.

As for `O=C(c1cccc([N+](=O)[O-])c1)N1CCN(c2ccccc2)CC1` [Compound 29], the “antiproliferative activity in words” value in assay [3] (319N1) is reported as “complete eradication of antiproliferative activity”. For `COc1cc2c(c(OC)c1OC)-c1ccc(OC)c(=O)cc1[C@@H](NC(C)=O)CC2` [colchicine, reference compound], the cell cycle effect result in the assay with 518T2 cells is recorded as “induced G2/M cell cycle arrest”.

Regarding `COc1cc([C@@H]2c3cc4c(cc3[C@@H](O[C@@H]3O[C@@H]5CO[C@@H](C)O[C@H]5[C@H](O)[C@H]3O)[C@H]3COC(=O)[C@H]23)OCO4)cc(OC)c1O` [etoposide, reference compound], the “cross-resistance of 27-resistant clones, in words” value in [4] (clones A–E) is “not cross-resistant”. `CC[C@]1(O)C[C@H]2CN(CCc3c([nH]c4ccccc34)[C@@](C(=O)OC)(c3cc4c(cc3OC)N(C=O)[C@H]3[C@@](O)(C(=O)OC)[C@H](OC(C)=O)[C@]5(CC)C=CCN6CC[C@]43[C@@H]65)C2)C1` [vincristine, reference compound]: the “competition with probe 24 for p50, in words” value in assay [7] is listed as “no such probe competition was observed”.

For the molecule “(4-Bromo-3-nitrophenyl)(4-(5-chloro-2-methylphenyl)piperazin-1-yl)methanone [Compound 21]”, the cell cycle effect result in the assay with 518T2 cells was “induced G2/M cell cycle arrest”. Besides, the “effect on in vitro microtubule growth rate of β3 tubulin, in words” value in assay [6] (up to 10 μM) is on record as “failed to impair”. Moreover, in assay [3] (319N1 mSCLC cells, quoted in running text), the midpoint of the response, the EC50, lay at 55 nM. In the assay with 518T2-Tubb5^T238A cells, the “compound resistance compared to parental 518T2 cells” value is given as “Compound resistance to analog 21 was confirmed”. For the same molecule, the “effect on growth of brain tubulin, in words” value in the assay with bovine brain tubulin (1 μM) is “dramatically affected the growth”. In addition, in the assay with bovine brain tubulin (10:1 (tubulin/compound) ratio, compared to control), the “reduction of growth of bovine brain microtubules” value was “approximately 80%”.
